Compound activity deposited in PubChem BioAssay by The Scripps Research Institute Molecular Screening Center.
Only some compounds are listed: those with a hit (about 2.5% of all), similar ones and a draw of the others.
PAD4 FP inh: human PAD4 inhibitors, primary screen, biochemical, fluorescence polarization, 1536-well format; Protein-arginine deiminase type-4 (Homo sapiens), Q9UM07; recombinant PAD4, RCA probe fluorescence polarization; inhibition, % at 6.36 µM; 330,000 compounds, 0.41% hits;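 active = percent inhibition above a cutoff equal to the mean of all tested compounds plus 3 SD, cut at about 15% in these data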;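 note: 0% = PAD4 with RCA probe and DMSO and 100% = probe without PAD4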
CTSL1 counter: Fasciola hepatica cathepsin L1 inhibitors, primary screen, counter-screen for PFM18AAP inhibitor project, biochemical, QFRET, fluorogenic peptide substrate. AID 1906, 2009. recombinant F. hepatica cathepsin L1, Z-Leu-Arg-MCA fluorescence. 300,000 compounds, 0.49% hits. inhibition, % at 5.96 µM;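 active = inhibition above the mean of all tested compounds plus 3 SD, set per screening campaign, cut at about 17% in these data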;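 note: 0% = plate median of test compound wells and 100% = 1 µM Z-Phe-Ala-diazomethylketone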
PRMT1 inh: PRMT1 methyltransferase inhibitors, primary screen, biochemical, fluorescence polarization | inhibition, % at 2.79 µM | 370,000 compounds, 1.3% hits | AID 652257, 2013 | recombinant PRMT1, activity-based probe fluorescence polarization | Protein arginine N-methyltransferase 1 (Homo sapiens), Q99873;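 active = inhibition above about 21% made by adding two undisclosed values, limit read from the data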
GSTO1 counter: inhibitors of recombinant GSTO1, primary screen, counter-screen for RBBP9 inhibitor project, biochemical, fluorescence polarization; Glutathione S-transferase omega-1 (Homo sapiens), P78417; activity-based probe fluorescence polarization; inhibition, % at 5.96 µM; 300,000 compounds, 1.1% hits;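 active = inhibition above the campaign mean inhibition plus 3 SD, cut at about 35% in these data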;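 note: 0% = GSTO1-1 with DMSO and 100% = wells lacking GSTO1-1 enzyme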
TDP2 absorb: human TDP2 enzyme inhibitors, primary screen, biochemical, epi absorbance, recombinant enzyme. Tyrosyl-DNA phosphodiesterase 2 (Homo sapiens), O95551. T5PNP hydrolysis, p-nitrophenol absorbance 415 nm. inhibition, % at 12.8 µM. 370,000 compounds, 0.34% hits;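 active = inhibition above the mean of all tested compounds plus 3 SD, set per campaign, cut at about 25% in these data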;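 note: 0% = DMSO with enzyme and 100% = buffer with substrate but no TDP2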
Target sequence (O95551 whole entry, looked up): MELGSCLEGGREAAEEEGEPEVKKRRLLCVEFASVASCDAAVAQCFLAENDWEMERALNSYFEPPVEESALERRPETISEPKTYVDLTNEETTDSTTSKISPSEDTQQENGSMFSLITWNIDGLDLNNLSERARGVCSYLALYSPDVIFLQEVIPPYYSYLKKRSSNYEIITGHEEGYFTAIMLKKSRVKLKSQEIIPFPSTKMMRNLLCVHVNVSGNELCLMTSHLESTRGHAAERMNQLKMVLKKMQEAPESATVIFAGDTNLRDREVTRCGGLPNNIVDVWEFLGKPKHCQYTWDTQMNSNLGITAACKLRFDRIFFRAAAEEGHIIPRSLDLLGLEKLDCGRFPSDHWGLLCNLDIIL
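System – recombinant human TDP2 · Quantity – TDP2 enzyme at 120 nM final · Doses – single concentration, 12.8 µM nominal, with 1% DMSO · Incubation – 2 h at 37 °C · Measured by – epi absorbance of p-nitrophenol freed from T5PNP by hydrolysis · Read-out – % inhibition relative to enzyme-containing and enzyme-free wells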
PAD4 confirm: human PAD4 inhibitors, confirmation, biochemical, fluorescence polarization; shares compounds with PAD4 FP inh; recombinant PAD4, RCA probe fluorescence polarization; inhibition, % at 6.36 µM; 1,200 compounds, 28% hits; AID 488796, 2010;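 active = mean inhibition across replicates above the hit cutoff set by the earlier primary screen, cut at about 15% in these data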;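 note: inhibitors block active-site labeling by the probe so polarization falls; 0% = PAD4 with probe and DMSO and 100% = probe without PAD4 enzyme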
TDP2 inh conf: human TDP2 enzyme inhibitors, retest, confirmation, biochemical, epi absorbance, recombinant enzyme | AID 743263, 2014 | 1,100 compounds, 22% hits | absorbance read-out | shares compounds with TDP2 absorb | inhibition, % at 12.8 µM; in the data active = inhibition above about 25%;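 note: 0% = vehicle with enzyme and 100% = no enzyme buffer only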
Numbers without * were called inactive; / = no result given.

SMILES	PAD4 FP inh	CTSL1 counter	PRMT1 inh	GSTO1 counter	TDP2 absorb	PAD4 confirm	TDP2 inh conf
Oc1ccccc1CNc1cccc2cccnc12	35*	-1	9	33	35*	-4	6
COc1cccc(/C=N/Nc2nnc(C)n2N)c1OCc1ccccc1Cl	22*	-2	0	25	54*	8	-4
Cc1ccc(-c2csc(NC(=O)CSc3nc(C)cc(=O)[nH]3)n2)cc1	12	3	20	-6	12	/	/
Cc1nnc(N/N=C/c2ccc(-c3ccc(Br)cc3)o2)n1N	24*	1	10	13	57*	5	1
Nn1cnnc1N/N=C/c1ccccc1C(F)(F)F	39*	-4	0	2	51*	7	-2
O=C(C1CCN(c2cncnc2)CC1)N1CCCC1	/	/	-1	/	9	/	/
COC(=O)c1ccccc1-c1ccc(C(c2c(C)[nH][nH]c2=O)c2c(C)[nH][nH]c2=O)o1	54*	4	3	65*	78*	13	36*
Nn1cnnc1N/N=C/c1ccc(F)cc1	41*	-4	1	18	64*	3	-5
C/C=C/c1ccccc1OCCCN1CCC(C(O)(c2ccccc2)c2ccccc2)CC1	/	/	-9	/	-18	/	/
CCc1nnc(N/N=C/c2ccccc2Cl)n1N	36*	-1	5	25	61*	1	-2
COC(=O)[C@H](C(C)C)N1Cc2nnn(CC3CCCCC3)c2-c2cc(F)ccc2S1(=O)=O	/	/	0	/	2	/	/
CCCC1CCC2(CC1)CCC2OC(=S)Nc1cccc(Cl)c1 (stereo unspecified)	/	/	0	/	-6	/	/
Cc1cc(OC(=O)c2ccccc2)n(CCC#N)n1	40*	0	-1	29	50*	1	11
Cc1ccc(C)c(NC(=O)CSc2nnc(-c3ccco3)o2)c1	-2	0	-3	12	1	/	/
Cn1ccnc1SCC(=O)c1ccc2ccccc2c1	-12	-5	3	-9	-6	/	/
CCc1nnc(N/N=C/c2ccccc2F)n1N	43*	1	3	12	66*	5	4
CC1=NN(c2ccc(C)c(C)c2)C(=O)/C1=C/c1ccc2c(c1)n(C)c(=O)n2C	48*	0	0	37*	53*	5	31*
CCCCn1[nH]c(-c2ccccc2)cc1=O	45*	-2	0	57*	47*	-5	10
Cc1nnc(N/N=C\c2ccc(-c3cccc(C(=O)O)c3)o2)n1N	30*	1	2	20	59*	-6	8
COc1ccc2noc3c2c1C(=O)c1ccccc1-3	143*	5	157*	20	38*	144*	30*
N#CCC[C@@H]1CC[C@]2(CCCN(C(=O)c3ccno3)C2)O1	/	/	-4	/	11	/	/
COc1ccc(Oc2ccc(C(F)(F)F)cc2NC(=O)c2ccc(F)cc2)cc1	-5	2	0	-6	-5	/	/
CN(C(=O)C1CCN(c2cncnc2)CC1)C1CCCCC1	/	/	-2	/	-5	/	/
Cc1ccc(/C=N/Nc2nncn2N)cc1	46*	-2	1	16	78*	1	2
COc1ccc(OC)c2c1C(=O)c1ccccc1C2=O	41*	-2	52*	10	56*	38*	7
Cc1nnc(N/N=C/c2ccc(Br)cc2)n1N	36*	1	1	8	74*	10	6
c1ccc(Cn2c(SCc3cn4cccnc4n3)nnc2-c2ccco2)cc1	-1	-3	5	2	15	/	/
CCCC#Cc1ccc(CC[C@H]2O[C@H]3CC[C@H](CO)O[C@H]3C[C@H]2NC(=O)CN2CCOCC2)cc1	/	/	-7	/	-6	/	/
